The results in this text go back to publication PMC3057461 (Chemistry & biology, 2011).

Read-outs that look alike come from different tables or passages of the source.

The target of one experiment is DnaK-DnaJ complex (Escherichia coli, UniProt P0A6Y8). As to the kind of experiment: ATPase assay of the DnaK-DnaJ system. The experiment is classed as biochemical. Particulars: for effect on stimulatory activity of DnaJ on DnaK ATPase: DnaJ titration.
Experiment [1] addresses J domain (residues 2–108) (Escherichia coli, UniProt P08622). As to the kind of experiment: Isothermal calorimetry. The experiment is classed as binding. To be noted: truncated J domain residues 2–108.
The target in a further experiment is DnaK-DnaJ interaction (Escherichia coli, UniProt P0A6Y8). As to the kind of experiment: DnaK-DnaJ interaction by FRET. Particulars: for effect on binding of DnaJ to DnaK: ATP 2 mM. The experiment is classed as binding.
Another experiment addresses DnaK K106A (Escherichia coli, UniProt P0A6Y8, K106A). The experiment in a line: Tryptophan fluorescence quench, DnaK K106A control mutant. The experiment is classed as binding. In outline:
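DnaK alanine mutants were used at 3 μM with 1 mM ATP. Test compound was added at various concentrations, and quench of intrinsic tryptophan fluorescence was read at 342 nm (Ex 295 nm). Readings from controls lacking DnaK were subtracted, and apparent affinity was derived from the concentration series.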

The next experiment concerns the target DnaK (wild type) (Escherichia coli, UniProt P0A6Y8). As to the kind of experiment: Tryptophan fluorescence quench, apparent affinity of myricetin for DnaK. The experiment is classed as binding. To be noted: apparent affinity (Kapp), wild type DnaK 3 μM, ATP 1 mM. The method in brief: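 Test compound was added at various concentrations to wild-type DnaK, read at 342 nm (Ex 295 nm) for tryptophan fluorescence quench. Conditions were 5 μM nucleotide-free DnaK alone, 5 μM DnaK with 2 mM ATP, or 3 μM DnaK with 1 mM ATP. Apo-DnaK was eluted from the ATP column with 1 M NaCl. DnaK-free controls were subtracted. Triplicates, ± SEM.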

A further experiment deals with DnaK-DnaJ-GrpE (Escherichia coli, UniProt P0A6Y8). As to the kind of experiment: ATPase assay of DnaK-DnaJ in the presence of GrpE. The experiment is classed as biochemical. To be noted: saturating GrpE (2 μM); DnaK 0.6 μM, DnaJ 1 μM. The method in brief: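 Purified E. coli DnaK (0.6 μM) and DnaJ (1 μM), with His-tags cleaved, were run in the established ATPase assay with GrpE at 2 μM or a range of GrpE levels. Test compound was given as a dose series, and IC50 was taken from the dose response. Values are means of triplicates ± SEM.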

The target in another experiment is DnaJ (Escherichia coli, UniProt P08622). As to the kind of experiment: Isothermal calorimetry. The experiment is classed as binding. To be noted: DnaJ 10 μM; titrations noisy.
The target of another experiment is DnaK-J domain (Escherichia coli, UniProt P0A6Y8). As to the kind of experiment: J domain stimulation of DnaK ATP turnover. The experiment is classed as biochemical. The method in brief: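 For J-domain-stimulated turnover, His-tagged DnaJ J domain (residues 2–108) was purified with an extra gel-filtration step and stored in Tris pH 7.5 with 150 mM KCl and 5 mM MgCl2. It was then run in the established DnaK ATPase assay. Results are means of triplicates ± SEM.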

The target of experiment [2] is T1, DnaK (Escherichia coli, UniProt P0A6Y8). The experiment in a line: Intrinsic ATPase activity of DnaK. The experiment is classed as biochemical. In outline: (§1)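 ATP turnover was measured for purified E. coli DnaK (His-tag cleaved) in the established ATPase assay, alone or with the stimulating partner named. Results are means of triplicates ± SEM.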
Experiment [3] concerns the target T1, DnaK. The experiment in a line: Tryptophan fluorescence response of DnaK to ATP binding. Particulars: myricetin 100 μM, DnaK 5 μM, ATP 100 μM. The method in brief: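 Apo-DnaK (6 μM) was preincubated with test compound (125 μM) for 1 h at 37 °C. Then 500 μM ATP or buffer (Tris, KCl, MgCl2, pH 7.4) was added as one-fifth of the final volume; these are pre-mix concentrations. Tryptophan emission was scanned from 300–400 nm at 295 nm excitation. Runs were done in triplicate.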

Another experiment has as its target DnaK-GrpE (Escherichia coli, UniProt P0A6Y8). As to the kind of experiment: GrpE-mediated stimulation of DnaK ATP turnover. The experiment is classed as biochemical. In outline: as §1
The target of the next experiment is DnaK-DnaJ (Escherichia coli, UniProt P0A6Y8). The experiment is classed as binding. The method in brief: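 Firefly luciferase was partially digested and adsorbed onto microtiter wells. DnaK was added with DnaJ titrated, in the presence or absence of test compound. Bound DnaK was detected with an anti-DnaK antibody. Each point is the mean of triplicates ± SEM.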

Experiment [4] deals with T1, DnaK. The experiment in a line: Peptide substrate. The experiment is classed as biochemical. Particulars: model substrate NRLLLTG. In outline:
as §1

The mark [5] stands for this setting: read-out: IC50 against the DnaK-DnaJ system, DnaK 0.6 μM, DnaJ 1 μM.

Sequence of DnaK-DnaJ interaction (P0A6Y8 whole entry): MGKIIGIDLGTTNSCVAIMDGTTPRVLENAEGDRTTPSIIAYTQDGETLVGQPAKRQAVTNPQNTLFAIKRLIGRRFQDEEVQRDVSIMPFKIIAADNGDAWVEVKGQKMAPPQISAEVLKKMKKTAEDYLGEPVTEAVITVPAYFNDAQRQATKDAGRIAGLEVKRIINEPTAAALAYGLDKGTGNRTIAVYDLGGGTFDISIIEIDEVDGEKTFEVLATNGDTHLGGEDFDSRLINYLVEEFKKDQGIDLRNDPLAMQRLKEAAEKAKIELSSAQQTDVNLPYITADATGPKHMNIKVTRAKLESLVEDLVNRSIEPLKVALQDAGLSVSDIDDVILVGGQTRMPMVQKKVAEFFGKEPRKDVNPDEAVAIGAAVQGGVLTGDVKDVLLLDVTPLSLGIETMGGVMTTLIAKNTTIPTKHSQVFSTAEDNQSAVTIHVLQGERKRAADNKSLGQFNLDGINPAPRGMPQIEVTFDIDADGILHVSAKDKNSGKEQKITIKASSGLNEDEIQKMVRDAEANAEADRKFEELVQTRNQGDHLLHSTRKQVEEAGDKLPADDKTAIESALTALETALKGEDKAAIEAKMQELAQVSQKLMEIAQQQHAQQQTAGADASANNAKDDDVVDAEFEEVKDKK
Sequence of DnaK-DnaJ complex (P0A6Y8 whole entry, the tested form may be a part, one chain of several): as the sequence (P0A6Y8 whole entry) above
T1 sequence (P0A6Y8 whole entry): as above
Sequence of DnaK-DnaJ (P0A6Y8 whole entry): as above
Sequence of DnaK K106A (P0A6Y8 whole entry K106A): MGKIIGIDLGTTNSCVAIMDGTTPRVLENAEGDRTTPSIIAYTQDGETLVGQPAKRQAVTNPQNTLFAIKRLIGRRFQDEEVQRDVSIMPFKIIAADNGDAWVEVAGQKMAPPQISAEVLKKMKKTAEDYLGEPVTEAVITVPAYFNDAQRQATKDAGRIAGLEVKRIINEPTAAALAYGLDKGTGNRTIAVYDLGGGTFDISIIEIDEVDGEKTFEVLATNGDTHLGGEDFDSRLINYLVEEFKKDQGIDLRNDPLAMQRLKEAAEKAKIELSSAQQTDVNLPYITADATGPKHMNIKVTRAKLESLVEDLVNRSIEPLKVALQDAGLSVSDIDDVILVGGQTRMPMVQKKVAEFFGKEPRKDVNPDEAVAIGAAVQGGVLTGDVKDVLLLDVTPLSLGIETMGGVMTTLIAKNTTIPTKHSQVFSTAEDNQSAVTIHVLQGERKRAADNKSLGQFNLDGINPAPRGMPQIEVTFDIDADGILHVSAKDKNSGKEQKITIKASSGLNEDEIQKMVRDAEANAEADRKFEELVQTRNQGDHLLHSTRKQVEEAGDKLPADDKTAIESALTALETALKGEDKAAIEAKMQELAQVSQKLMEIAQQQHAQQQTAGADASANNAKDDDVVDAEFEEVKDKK
Sequence of DnaJ (P08622 whole entry, the tested form may be a part): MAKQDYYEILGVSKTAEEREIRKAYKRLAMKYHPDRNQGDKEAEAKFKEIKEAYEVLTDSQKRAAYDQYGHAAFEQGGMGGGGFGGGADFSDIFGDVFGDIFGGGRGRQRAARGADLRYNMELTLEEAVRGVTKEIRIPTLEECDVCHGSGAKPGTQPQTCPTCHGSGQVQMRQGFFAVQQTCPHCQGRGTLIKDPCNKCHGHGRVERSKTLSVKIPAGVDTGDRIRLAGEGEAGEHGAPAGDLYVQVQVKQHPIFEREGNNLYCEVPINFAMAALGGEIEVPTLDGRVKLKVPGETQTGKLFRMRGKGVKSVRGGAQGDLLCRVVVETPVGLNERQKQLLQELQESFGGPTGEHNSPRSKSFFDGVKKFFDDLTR
Sequence of J domain (residues 2–108) (P08622 2-108): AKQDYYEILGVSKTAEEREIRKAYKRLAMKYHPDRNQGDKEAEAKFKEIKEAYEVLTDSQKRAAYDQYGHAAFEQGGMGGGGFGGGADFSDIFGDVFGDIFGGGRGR
Sequence of DnaK-GrpE (P0A6Y8 whole entry): as the sequence (P0A6Y8 whole entry) above
Sequence of DnaK-DnaJ-GrpE (P0A6Y8 whole entry): as above

`O=C(O[C@@H]1Cc2c(O)cc(O)cc2O[C@@H]1c1ccc(O)c(O)c1)c1cc(O)c(O)c(O)c1` [ECG, epicatechin-3-gallate] had a concentration for half-maximal inhibition (IC50) on DnaK-DnaJ complex of 6 ± 0.9 µM.
For the molecule `COc1cc(OC)c2c(=O)c(O)c(-c3ccc(OC)c(OC)c3)oc2c1` [QTE, quercetin tetramethyl (5,7,3′,4′) ether], at DnaK-DnaJ complex (setting [5]), the IC50 is more than 200 µM.
The same measure, in the same setting: to `O=c1cc(-c2cc(O)c(O)c(O)c2)oc2cc(O)cc(O)c12` [hieracin] belongs 28.2 µM.
Take `O=c1c(O)c(-c2ccc(O)cc2)oc2cc(O)cc(O)c12` [kaempferol]: at DnaK-DnaJ complex, the IC50 is more than 200 µM.
The molecule `O=c1cc(-c2ccc(O)c(O)c2)oc2cc(O)cc(O)c12` [luteolin] came in with an IC50 on DnaK-DnaJ complex of 9.4 µM.
Regarding `O=c1c(O)c(-c2cc(O)c(O)c(O)c2)oc2cc(O)cc(O)c12` [myricetin], the “binding to J domain by ITC” value in experiment [1] is recorded as “failed to bind”. For the same molecule, the “weakening of Kapp between DnaJ and DnaK” value at DnaK-DnaJ interaction (25 μM myricetin, Kapp approx. 560 nM without compound) was 5.3 fold. In addition, the “effect on binding of DnaJ to DnaK” value on DnaK-DnaJ interaction is “significantly reduced”. Besides, the Kd at DnaK K106A stood at 43 ± 5 µM; on DnaK (wild type) it was 55 ± 7 µM. The “apparent affinity of myricetin in the presence of DnaJ and GrpE” value on DnaK-DnaJ-GrpE was “significantly enhanced”. Further, the “binding to DnaJ by ITC” value at DnaJ is recorded as “no apparent affinity”. Also, the “effect on J domain stimulatory activity” value on DnaK-J domain is “able to block”. Further, the “effect on intrinsic ATPase activity of DnaK” value at DnaK [2] was “no effect”. The “tryptophan fluorescence response to ATP binding” value at DnaK [3] is “responded normally”. Further, the “effect on stimulation of DnaK by GrpE” value on DnaK-GrpE is on record as “did not influence”. Further, the “decrease of maximal amount of bound DnaK” value at DnaK-DnaJ (20 μM myricetin) is listed as “approximately 40%”. Further, the “amount of DnaJ required to promote DnaK binding to luciferase” value on DnaK-DnaJ (20 μM myricetin (62 nM without compound)) stood at 1 µM. At DnaK-DnaJ complex, this molecule had an IC50 of 14.5 µM. Moreover, at DnaK-DnaJ complex (DnaK 0.6 μM, DnaJ 1 μM), the “inhibition (up to, maximal)” value is “up to 75%”. Moreover, the “effect on stimulatory activity of DnaJ on DnaK ATPase” value on DnaK-DnaJ complex (myricetin 50 μM) is on record as “dramatically weakened”; on DnaK-DnaJ complex (myricetin 200 μM), “completely suppressed”. Also, the inhibition at 200 µM on DnaK-DnaJ complex (read-out: percent inhibition) was 75%. For the same molecule, the “effect on peptide-mediated stimulation of ATP turnover” value on DnaK [4] is listed as “no effect”.
`O=c1c(O)c(-c2ccc(O)c(O)c2)oc2cc(O)cc(O)c12` [quercetin] registered an IC50 on DnaK-DnaJ complex of 27.6 µM. Also, at DnaK-DnaJ complex (DnaK 0.6 μM, DnaJ 1 μM), the “inhibition (up to, maximal)” value is reported as “up to 67%”.
Consider `COc1cc(O)c2c(=O)c(O)c(-c3ccc(O)c(O)c3)oc2c1` [rhamnetin], for which the “activity against DnaK-DnaJ” value on DnaK-DnaJ complex (DnaK 0.6 μM, DnaJ 1 μM) is “inactive”.
For (±)-catechin, the “effect on binding of DnaJ to DnaK” value at DnaK-DnaJ interaction is listed as “did not inhibit”.
